Counter-ions that a name gives are not always drawn.
Assays:
[1] = test system: PANC-1; assay: Growth inhibition against human PANC1 cells after 72 hrs by inverted microscopy; type: functional; details: PANC-1, 72 h
In short: (§1)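 Cells seeded at 2×10^4 cells/well in MEM10FCS containing compound at the test concentrations and exposed continuously for 72 h at 37 °C, 10% CO₂, 98% humidity. Untreated control wells were counted daily to confirm exponential growth. Cells were stained with crystal violet and inspected by inverted microscope, and inhibition was judged against controls. GI50 (50% growth inhibition) is the mean of duplicate wells.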

[2] = Growth inhibition against human IGROV cells after 72 hrs by inverted microscopy; type: functional; in short: as §1
[3] = test system: HT-29; assay: Growth inhibition against human HT-29 cells after 72 hrs by inverted microscopy; type: functional; details: HT-29, 72 h; in short: as §1
[4] = test system: HeLa; assay: Growth inhibition against human HeLa cells after 72 hrs by inverted microscopy; type: functional; in short: as §1
[5] = test system: LoVo; assay: Growth inhibition against human LoVo cells after 72 hrs by inverted microscopy; type: functional; in short: as §1
[6] = test system: K562; assay: Growth inhibition against human K562 cells after 72 hrs by inverted microscopy; type: functional; details: K562, 72 h; in short: as §1
[7] = Growth inhibition against human IGROV-ET cells after 72 hrs by inverted microscopy; type: functional; in short: as §1
[8] = Growth inhibition against human LoVo/DX cells after 72 hrs by inverted microscopy; type: functional; in short: as §1
[9] = test system: Plasmodium falciparum; assay: Antiplasmodial activity against chloroquine-resistant Plasmodium falciparum W2 infected in human erythrocytes assessed as inhibition of parasite growth after 24 hrs by [3H]hypoxanthine incorporation assay; type: functional, organism-based
In short: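 Ring-stage parasites, sorbitol-synchronised, in human O-negative erythrocytes in RPMI with 10% human plasma; plated at 1% parasitemia, 1% haematocrit. Compounds diluted from DMSO stocks in hypoxanthine-free medium, final DMSO 0.002%. After 24 h, [3H]-hypoxanthine (0.5 μCi/well) added for another 18 h at 37 °C. Incorporation compared with drug-free controls, IC50 by linear interpolation. Three experiments, each in triplicate.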

[10] = Selectivity index, ratio of CC50 for human HepG2 cells to IC50 for chloroquine-resistant Plasmodium falciparum W2 infected in human erythrocytes; type: functional
In short: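 HepG2 hepatoma cells in RPMI1640 with 5% FBS, 4×10^4 cells/well, allowed 18 h at 37 °C. Four serial dilutions from 1000 µg/mL, final DMSO 0.01%, in triplicate, for 24 h at 37 °C. Cytotoxic concentration taken from the dose–response curve, then divided by the antiplasmodial IC50.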

[11] = Cytotoxicity against human HepG2 cells after 24 hrs by MTT assay; type: cell-based
In short: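 Hep G2A16 hepatoma cells kept in RPMI1640 with 5% FBS and gentamicin, trypsinised and plated at 4×10^4 cells/well, then left 18 h at 37 °C before dosing. Compounds were given in triplicate at four serial-dilution concentrations starting at 1000 µg/mL, with final DMSO 0.01%, for 24 h at 37 °C. MTT (6 mg/mL in PBS) was added for 1 h 30 min, solubilised in DMSO and read at 570 nm. Cytotoxic concentration was taken from the dose–response curve.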

[12] = Toxicity in RBC (unknown origin) assessed as hemolysis at 139 uM; type: cell-based; details: erythrocyte

Row | SMILES | GI50 [1] | GI50 [2] | GI50 [3] | GI50 [4] | GI50 [5] | GI50 [6] | GI50 [7] | GI50 [8] | IC50 [9] | Ratio CC50/IC50 [10] | CC50 at 24 h [11] | Activity [12]
1 | COC(=O)[C@]1(C)CCC[C@@]2(C)[C@@H]3CC[C@@H]4C[C@@]3(CC[C@@H]21)C[C@@H]4CO | > 9.02 µM | > 9.02 µM | > 9.02 µM | > 9.02 µM | > 9.02 µM | > 9.02 µM | 7.23 µM | > 9.02 µM |  |  |  | 
2 | COC(=O)[C@]1(C)CCC[C@]2(C)[C@@H]1CC[C@@]13C[C@H](C[C@H]4O[C@]412)[C@@]1(CO1)C3 | > 8.66 µM | > 8.66 µM | > 8.66 µM | > 8.66 µM | > 8.66 µM | > 8.66 µM | > 8.66 µM | > 8.66 µM | 10.4 µM | 119.1 | 1240 µM | 
3 | COC(=O)[C@]1(C)CCC[C@]2(C)[C@@H]1CC[C@@]13C[C@H](C[C@H]4O[C@]412)[C@]1(CO1)C3 | > 8.66 µM | > 8.66 µM | > 8.66 µM | > 8.66 µM | > 8.66 µM | > 8.66 µM | > 8.66 µM | > 8.66 µM | 6.9 µM | 117.4 | 810 µM | Toxic
4 | C=C1[C@H]2CC[C@H]3[C@]4(C)CCC[C@@](C)(C(=O)OC)[C@H]4CC[C@]3(C2)[C@H]1O | > 9.02 µM | 7.52 µM | 7.4 µM | 7.04 µM | 8.21 µM | > 9.02 µM | > 9.02 µM | > 9.02 µM | 8.4 µM |  |  | 
5 | C=C1C[C@@]23CC[C@H]4[C@@](C)(CCC[C@@]4(C)C(=O)OC)[C@@H]2CC[C@H]1C3 | > 9.48 µM | 8.44 µM | > 9.48 µM | > 9.48 µM | > 9.48 µM | > 9.48 µM | > 9.48 µM | > 9.48 µM | 8.2 µM | 3.9 | 32.2 µM | 
6 | COC(=O)[C@]1(C)CCC[C@@]2(C)[C@@H]3CC[C@H]4C[C@]3(C=C4C)CC[C@@H]21 | > 9.48 µM | > 9.48 µM | > 9.48 µM | > 9.48 µM | > 9.48 µM | > 9.48 µM | > 9.48 µM | > 9.48 µM | 8.8 µM | 5.1 | 44.9 µM | 
7 | COC(=O)[C@]1(C)CCC[C@@]2(C)[C@@H]3CC[C@H]4C[C@@]3(CC[C@@H]21)C[C@]41CO1 | > 9.02 µM | > 9.02 µM | > 9.02 µM | > 9.02 µM | > 9.02 µM | > 9.02 µM | > 9.02 µM | > 9.02 µM | 9.6 µM | 11.5 | 111 µM | 
8 | C[C@@]1(C(=O)O)CCC[C@@]2(C)C3=CC[C@H]4C[C@@]3(CC[C@H]12)C[C@]41CO1 | > 9.48 µM | > 9.48 µM | > 9.48 µM | > 9.48 µM | > 9.48 µM | > 9.48 µM | > 9.48 µM | > 9.48 µM |  |  |  | 
9 | COC(=O)[C@]1(C)CCC[C@@]2(C)[C@@H]3CC[C@H]4C[C@@]3(CC[C@@H]21)[C@@H](O)[C@@H]4C | > 9.02 µM | 8.34 µM | > 9.02 µM | > 9.02 µM | > 9.02 µM | > 9.02 µM | > 9.02 µM | > 9.02 µM | 34.7 µM |  |  | 
10 | COC(=O)[C@]1(C)CCC[C@@]2(C)[C@@H]3[C@H](O)C[C@H]4C[C@@]3(CC[C@@H]21)C[C@@H]4CO | > 8.56 µM | > 8.56 µM | > 8.56 µM | > 8.56 µM | > 8.56 µM | > 8.56 µM | > 8.56 µM | > 8.56 µM | > 143 µM |  |  | 
11 | COC(=O)[C@]1(C)CCC[C@@]2(C)[C@@H]3[C@@H](O)C[C@H]4C[C@@]3(CC[C@@H]21)C[C@@H]4CO | > 8.56 µM | > 8.56 µM | > 8.56 µM | > 8.56 µM | > 8.56 µM | > 8.56 µM | > 8.56 µM | > 8.56 µM | > 143 µM |  |  | 
12 | COC(=O)[C@]1(C)CCC[C@@]2(C)[C@@H]3CC[C@H]4C[C@@]3(CC[C@@H]21)C[C@H]4C=O | > 9.02 µM | > 9.02 µM | > 9.02 µM | > 9.02 µM | > 9.02 µM | > 9.02 µM | > 9.02 µM | > 9.02 µM |  |  |  | 
13 | COC(=O)[C@]1(C)CCC[C@@]2(C)[C@@H]3CC[C@H]4C[C@@]3(CC[C@@H]21)C[C@@H]4C=O | > 9.02 µM | > 9.02 µM | > 9.02 µM | > 9.02 µM | 8.69 µM | 8.18 µM | > 9.02 µM | > 9.02 µM |  |  |  | 
14 | C[C@@]1(C(=O)O)CCC[C@@]2(C)C3=CC[C@@H]4C[C@@]3(CC[C@H]12)CC4=O |  |  |  |  |  |  |  |  | > 157 µM |  |  | 
15 | COC(=O)[C@]1(C)CCC[C@@]2(C)[C@@H]3CC[C@H]4C[C@@]3(CC[C@@H]21)C[C@@H]4C(=O)O |  |  |  |  |  |  |  |  | > 144 µM |  |  | 
16 | COC(=O)[C@]1(C)CCC[C@@]2(C)[C@@H]3CC[C@H]4C[C@@]3(CC[C@@H]21)C[C@@H]4C1NCCCN1 |  |  |  |  |  |  |  |  | 5.4 µM |  |  | 
17 | COC(=O)[C@]1(C)CCC[C@@]2(C)C3=CC[C@H]4C[C@@]3(CC[C@H]12)CC4CO (mixture of isomers) | > 9.02 µM | > 9.02 µM | > 9.02 µM | > 9.02 µM | > 9.02 µM | > 9.02 µM | > 9.02 µM | > 9.02 µM | 33.1 µM |  |  | 
18 | CCN(CC)CCCC(C)Nc1ccnc2cc(Cl)ccc12 (configuration not stated) [CHLOROQUINE] |  |  |  |  |  |  |  |  |  |  | 504 µM | 
19 | COc1cccc2c1C(=O)c1c(O)c3c(c(O)c1C2=O)C[C@@](O)(C(=O)CO)C[C@@H]3O[C@H]1C[C@H](N)[C@H](O)[C@H](C)O1 [DOXORUBICIN HYDROCHLORIDE] | 0.24 µM | 0.11 µM | 0.15 µM | 0.17 µM | 0.24 µM | 0.17 µM | 6.17 µM | 2.21 µM |  |  |  | 
20 | C=C1C[C@@]23CC[C@@H]4[C@](C)(C(=O)O)CCC[C@@]4(C)C2=CC[C@@H]1C3 [GRANDIFLORENIC ACID] |  |  |  |  |  |  |  |  | 23.3 µM |  |  | 
21 | C=C1C[C@@]23CC[C@H]4[C@@](C)(CCC[C@@]4(C)C(=O)O)[C@@H]2CC[C@@H]1C3 [KAURENOIC ACID] | > 9.92 µM | > 9.92 µM | > 9.92 µM | > 9.92 µM | > 9.92 µM | > 9.92 µM | > 9.92 µM | > 9.92 µM | 21.1 µM | 9.1 | 192 µM | 

From ChEMBL document CHEMBL2331420, “Synthesis, cytotoxicity and antiplasmodial activity of novel ent-kaurane derivatives” (Eur J Med Chem, 2013)
